From ChEMBL document CHEMBL3861996, “Arylsulfonamide derivatives of (aryloxy)ethyl pyrrolidines and piperidines as α1-adrenergic receptor antagonist with uro-selective activity” (Bioorg Med Chem, 2016)

Assays:
[1] = Selectivity ratio of EC50 for human alpha1B adrenergic receptor expressed in CHOK1 cells co-expressing aequorin assessed as inhibition of agonist induced calcium mobilization to EC50 for alpha1A adrenergic receptor (unknown origin) assessed as inhibition of agonist induced effect; type: cell-based; conditions: cho-k1
[2] = molecular target: T1, Adrenergic receptor alpha-2 (Rattus norvegicus, UniProt P22086+P19328+P22909); experiment: Displacement of [3H]-Clonidine from alpha2 adrenergic receptor in rat brain cerebral cortex membranes by liquid scintillation counting analysis; type: cell membranes, Membrane
T1 sequence (P22086 whole entry): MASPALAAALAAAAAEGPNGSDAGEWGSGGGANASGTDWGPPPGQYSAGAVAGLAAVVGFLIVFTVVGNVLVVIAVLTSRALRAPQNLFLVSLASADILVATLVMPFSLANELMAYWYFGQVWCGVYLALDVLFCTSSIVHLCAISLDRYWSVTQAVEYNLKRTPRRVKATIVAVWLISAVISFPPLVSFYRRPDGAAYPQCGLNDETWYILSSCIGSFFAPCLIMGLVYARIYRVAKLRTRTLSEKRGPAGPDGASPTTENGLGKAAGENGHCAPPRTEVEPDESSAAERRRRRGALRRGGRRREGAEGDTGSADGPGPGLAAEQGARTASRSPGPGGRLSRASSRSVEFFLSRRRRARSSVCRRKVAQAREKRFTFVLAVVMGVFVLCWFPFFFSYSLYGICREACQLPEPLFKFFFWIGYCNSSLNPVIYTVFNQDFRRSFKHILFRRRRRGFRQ
T1 sequence (P19328 whole entry): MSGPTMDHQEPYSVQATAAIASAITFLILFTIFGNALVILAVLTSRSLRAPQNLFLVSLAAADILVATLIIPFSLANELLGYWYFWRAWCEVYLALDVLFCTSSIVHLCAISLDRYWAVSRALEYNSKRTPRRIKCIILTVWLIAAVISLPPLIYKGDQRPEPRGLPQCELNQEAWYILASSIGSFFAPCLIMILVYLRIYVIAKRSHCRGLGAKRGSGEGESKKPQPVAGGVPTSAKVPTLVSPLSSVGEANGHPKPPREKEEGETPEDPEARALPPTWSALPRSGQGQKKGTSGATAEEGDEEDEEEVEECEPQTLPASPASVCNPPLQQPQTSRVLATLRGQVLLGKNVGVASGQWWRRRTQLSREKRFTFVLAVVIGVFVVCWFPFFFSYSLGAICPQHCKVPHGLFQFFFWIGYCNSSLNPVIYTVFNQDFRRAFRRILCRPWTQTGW
T1 sequence (P22909 whole entry): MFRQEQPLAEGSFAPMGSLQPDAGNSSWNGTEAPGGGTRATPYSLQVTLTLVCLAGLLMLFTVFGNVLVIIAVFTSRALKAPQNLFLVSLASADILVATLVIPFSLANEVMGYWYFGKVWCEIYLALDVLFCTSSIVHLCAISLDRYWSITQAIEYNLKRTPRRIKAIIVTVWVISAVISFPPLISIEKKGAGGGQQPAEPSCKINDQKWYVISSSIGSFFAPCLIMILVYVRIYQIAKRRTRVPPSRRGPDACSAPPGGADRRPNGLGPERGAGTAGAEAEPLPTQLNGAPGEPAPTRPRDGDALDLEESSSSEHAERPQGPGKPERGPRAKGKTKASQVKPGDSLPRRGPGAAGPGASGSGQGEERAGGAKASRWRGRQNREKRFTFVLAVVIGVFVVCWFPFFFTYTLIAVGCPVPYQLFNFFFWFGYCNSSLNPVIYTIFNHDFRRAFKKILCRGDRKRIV
Procedure, shortened: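 Rat cerebral cortex homogenized in ice-cold 50 mM Tris–HCl (pH 7.6), spun at 20,000 g for 20 min (0–4 °C), resuspended and spun again. Membranes incubated with 0.2 nM [3H]-prazosin (α1) or 2 nM [3H]-clonidine (α2) and seven to eight compound concentrations (10^-11 to 10^-4 M). Non-specific binding defined with 10 µM phentolamine (prazosin) or 10 µM clonidine (clonidine). Ended by GF/C filtration, counted by liquid scintillation. Run in duplicate; Ki from two independent experiments.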

SMILES | Ki [2] [nM] | Ratio EC50 [1]
COc1ccccc1OCCN1CCC(CNS(=O)(=O)c2cccc(Cl)c2)CC1 | 439 | 0.13
COc1ccc(S(=O)(=O)NCC2CCN(CCOc3ccccc3OC)CC2)cc1OC | 644 | 3.73
CC(C)Oc1ccccc1OCCN1CCC(CNS(=O)(=O)c2cccc3cccnc23)CC1 | 947 | 3.07
CC(C)Oc1ccccc1OCCN1CCC(CNS(=O)(=O)c2cccc(Cl)c2F)CC1 | 1212 | 3.8
COc1ccc(S(=O)(=O)NC2CCN(CCOc3ccccc3OC)CC2)cc1OC | 2140 | 2.4

More lines, main results first:

Ki [2] [nM] | SMILES | Ratio EC50 [1]
695 | COc1ccccc1OCCN1CCC(CNS(=O)(=O)c2cncc3ccccc23)CC1 | 3.68
678 | COc1ccccc1OCCN1CCC(CNS(=O)(=O)c2cccc(Cl)c2F)CC1 | 0.17
1345 | COc1ccccc1OCCN1CCC(CNS(=O)(=O)c2cc(Cl)ccc2F)CC1 | 0.08
297 | COc1ccccc1OCCN1CCC(NS(=O)(=O)c2cncc3ccccc23)CC1 | 6.1
